The record followed here is ChEMBL document CHEMBL1138799, “4-benzyl- and 4-benzoyl-3-dimethylaminopyridin-2(1H)-ones, a new family of potent anti-HIV agents: optimization and in vitro evaluation against clinically important HIV mutant strains” (J Med Chem, 2004).

The subject of experiment [1] is Human immunodeficiency virus 1. Put plainly: Inhibitory activity against HIV-1 mutant strain 103N. In kind it is functional, organism-based. In outline:
(§1)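 Mutant HIV-1 made by recombining mutant PR-RT sequence into a PR-RT-deleted HXB2 proviral clone. Serial compound concentrations plated, then virus (200 CCID50/well) and MT4 cells (30 000 cells/well; RPMI 1640, 10% FCS) added; 5 days at 37 °C, 5% CO2; viability read by MTT. EC50 = concentration giving 50% infection versus drug-free control; mock-infected cultures run in parallel for toxicity.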

Experiment [2] concerns Human immunodeficiency virus 1. As to the kind of experiment: Inhibitory activity against wild type HIV-1 LAI cell line. It counts as functional, organism-based. To be noted: Human immunodeficiency virus 1, LAI. In outline:
(§2)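 MT4 human T-lymphoblastoid cells were grown in RPMI 1640 with 10% fetal calf serum and antibiotics at 37 °C and 5% CO2. A compound concentration series was combined with HIV-1 LAI at 200 CCID50/well and 30 000 cells/well. Mock-infected cultures with the same concentrations were run in parallel to measure cytotoxicity. After 5 days, cell viability was read by MTT colorimetry. EC50 is the concentration giving 50% infection versus the drug-free control.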

Experiment [3] concerns Human immunodeficiency virus 1. As to the kind of experiment: Inhibitory activity against HIV-1 mutant strain 188L. It counts as functional, organism-based. A digest of the protocol:
as §1

Experiment [4] concerns Human immunodeficiency virus 1. Put plainly: Inhibitory activity against HIV-1 mutant strain 181C. In kind it is functional, organism-based. A digest of the protocol: as §1
The subject of experiment [5] is Human immunodeficiency virus 1. As to the kind of experiment: Selectivity index of cytotoxic activity (CC50) to inhibitory activity (IC50) relative to LAI cell line. It counts as functional. In outline:
as §2

Broadly, the IC50 is the concentration at which inhibition is half-maximal. For `CCc1c(C)nc(O)c(N(C)C)c1C(=O)c1ccc(C)o1`, the IC50 in experiment [1] was 250 nM; in experiment [2], 10 nM; in experiment [3], 50100 nM; in experiment [4], 1580 nM. Further, in experiment [5], the Selectivity index is 10000.
For `CCc1c(C)nc(O)c(N(C)C)c1Cc1ccccc1Cl`, the 50% inhibitory concentration (IC50) in experiment [1] amounted to 390 nM; in experiment [2] it was 6 nM; in experiment [3], 790 nM; in experiment [4], 200 nM. In experiment [5], this molecule yielded a Selectivity index of 15900.
The matching figures for `CCc1c(C)nc(O)c(N(C)C)c1Cc1ccccc1Br`: 250 nM, 6 nM, 1990 nM, 130 nM and 15900.
Turning to `CCc1c(C)nc(O)c(N(C)C)c1C(=O)c1cccc(CCC#N)c1`, the half-inhibitory concentration (IC50) in experiment [1] came to 10 nM; in experiment [2], 3 nM; in experiment [3], 1990 nM; in experiment [4] it was 250 nM. The Selectivity index in experiment [5] was found to be 31600.
With `CCc1c(C)nc(O)c(N(C)C)c1Cc1cccc(C(F)(F)F)c1`, the IC50 in experiment [1] was 390 nM; in experiment [2], 10 nM; in experiment [3] it was 5010 nM; in experiment [4], 30 nM. The Selectivity index in experiment [5] amounted to 10000.
For the molecule `CCOC(=O)/C=C/C=C/c1cccc(C(=O)c2c(CC)c(C)nc(O)c2N(C)C)c1`, the concentration for half-maximal inhibition (IC50) is 40 nM in experiment [1], 5 nM in experiment [2], 630 nM in experiment [3] and 200 nM in experiment [4]. Further, in experiment [5], the Selectivity index amounted to 398.
Consider `CCc1c(C)nc(O)c(N(C)C)c1C(=O)c1cccc(CC(C)C#N)c1` (stereo not drawn), for which the 50% inhibitory concentration (IC50) in experiment [1] came to 50 nM; in experiment [2], 8 nM; in experiment [3], 1990 nM; in experiment [4], 500 nM. Also, the Selectivity index in experiment [5] amounted to 12600.
`C=Cc1cccc(C(=O)c2c(CC)c(C)nc(O)c2N(C)C)c1`: the IC50 was found to be 30 nM in experiment [1], 2 nM in experiment [2], 790 nM in experiment [3] and 630 nM in experiment [4]. For the same molecule, the Selectivity index in experiment [5] was found to be 12600.
In the same order, the values of `CCc1c(C)nc(O)c(N(C)C)c1C(=O)c1cccc(C=O)c1` are 120 nM, 8 nM, 10000 nM, 1250 nM and 2510.
With `CCc1c(C)nc(O)c(N(C)C)c1C(=O)c1cccc([N+](=O)[O-])c1`, the IC50 in experiment [1] came out at 20 nM; in experiment [2] it was 2 nM; in experiment [3], 3160 nM; in experiment [4], 200 nM. Besides, in experiment [5], the Selectivity index is 39600.
For `CCc1c(C)nc(O)c(N(C)C)c1Cc1ccccc1C`, the IC50 in experiment [1] turned out to be 1250 nM; in experiment [2], 20 nM; in experiment [3], 7940 nM; in experiment [4], 1000 nM. Moreover, the Selectivity index in experiment [5] came to 3980.
In the case of `CCc1c(C)nc(O)c(N(C)C)c1Cc1cc(F)cc(F)c1`, the IC50 in experiment [1] was 30 nM; in experiment [2], 10 nM; in experiment [3], 500 nM; in experiment [4], 100 nM. The molecule also yielded a Selectivity index in experiment [5] of 7940.
For the molecule `CCc1c(C)nc(O)c(N(C)C)c1Cc1cccnc1`, the IC50 in experiment [1] was 390 nM; in experiment [2], 10 nM; in experiment [3] it was 3980 nM; in experiment [4], 1000 nM. Besides, the Selectivity index in experiment [5] stood at 6310.
For `CCc1c(C)nc(O)c(N(C)C)c1C(=O)c1cccc(/C=C\C#N)c1`, the IC50 in experiment [1] turned out to be 3 nM; in experiment [2] it was 4 nM; in experiment [3], 40 nM; in experiment [4], 10 nM. In experiment [5], this molecule yielded a Selectivity index of 25100.
With `CCc1c(C)nc(O)c(N(C)C)c1Cc1cccc(Br)c1`, the IC50 turned out to be 100 nM in experiment [1], 4 nM in experiment [2], 2510 nM in experiment [3] and 6 nM in experiment [4]. In experiment [5], this molecule registered a Selectivity index of 25100.
The matching figures for `CCc1c(C)nc(O)c(N(C)C)c1Cc1cccc(C)c1`: 20 nM, 2 nM, 1000 nM, 60 nM and 39900.
Regarding `CCc1c(C)nc(O)c(N(C)C)c1Cc1ccccc1`, the IC50 in experiment [1] worked out at 200 nM; in experiment [2], 4 nM; in experiment [3], 7940 nM; in experiment [4] it was 500 nM. In addition, in experiment [5], the Selectivity index stood at 25100.
For the molecule `C/C=C/c1cccc(C(=O)c2c(CC)c(C)nc(O)c2N(C)C)c1`, the IC50 in experiment [1] came to 150 nM; in experiment [2] it was 5 nM; in experiment [3], 390 nM; in experiment [4], 390 nM. For the same molecule, the Selectivity index in experiment [5] worked out at 10000.
On to `CCc1c(C)nc(O)c(N(C)C)c1C(=O)c1cccs1`, for which the IC50 in experiment [1] was determined as 310 nM; in experiment [2], 10 nM; in experiment [3], 100000 nM; in experiment [4] it was 3980 nM. Moreover, the Selectivity index in experiment [5] came out at 6310.
The matching figures for `CCc1c(C)nc(O)c(N(C)C)c1C(=O)c1cccc(N)c1`: 500 nM, 10 nM, 10000 nM, 10000 nM and 2510.
For `CCc1c(C)nc(O)c(N(C)C)c1C(=O)c1cccc(/C(C)=C(\C)C#N)c1`, the IC50 in experiment [1] was found to be 20 nM; in experiment [2], 6 nM; in experiment [3], 1580 nM; in experiment [4] it was 120 nM. In experiment [5], this molecule had a Selectivity index of 1580.
For `CCOC(=O)/C=C/c1cccc(C(=O)c2c(CC)c(C)nc(O)c2N(C)C)c1`, the IC50 in experiment [1] came out at 10 nM; in experiment [2] it was 3 nM; in experiment [3], 150 nM; in experiment [4], 150 nM. In experiment [5], this molecule registered a Selectivity index of 3160.
Regarding `CCc1c(C)nc(O)c(N(C)C)c1C(=O)c1cccc(C(C)C#N)c1` (stereo not drawn), the IC50 in experiment [1] is 8 nM; in experiment [2], 3 nM; in experiment [3] it was 250 nM; in experiment [4], 120 nM. In experiment [5], this molecule came in with a Selectivity index of 31600.
The matching figures for `CCc1c(C)nc(O)c(N(C)C)c1C(=O)c1ccc(OC)c(C)c1`: 1580 nM, 70 nM, 100000 nM, 100000 nM and 200.
The matching figures for `CCc1c(C)nc(O)c(N(C)C)c1C(=O)c1cccc(CC#N)c1`: 6 nM, 1 nM, 1000 nM, 120 nM and 31600.
As for `CCc1c(C)nc(O)c(N(C)C)c1C(=O)c1cccc(/C=C(\C)C#N)c1`, the IC50 was found to be 1 nM in experiment [2] and 630 nM in experiment [3]. The Selectivity index in experiment [5] is 6310.
In the case of `CCc1c(C)nc(O)c(N(C)C)c1Cc1cccc(Cl)c1`, the IC50 is 40 nM in experiment [1], 5 nM in experiment [2], 1580 nM in experiment [3] and 80 nM in experiment [4]. In experiment [5], this molecule registered a Selectivity index of 20000.
As for `CCc1c(C)nc(O)c(N(C)C)c1C(=O)c1cc(Br)cs1`, the IC50 in experiment [1] is 100 nM; in experiment [2], 3 nM; in experiment [3], 10000 nM; in experiment [4], 630 nM. For the same molecule, in experiment [5], the Selectivity index is 10000.
`CCc1c(C)nc(O)c(N(C)C)c1C(=O)c1cccc(-c2cccnc2)c1`: the concentration for half-maximal inhibition (IC50) worked out at 50 nM in experiment [1], 6 nM in experiment [2], 10000 nM in experiment [3] and 10000 nM in experiment [4]. The Selectivity index in experiment [5] was determined as 126.
Consider `CCc1c(C)nc(O)c(N(C)C)c1C(=O)c1cccc(/C=C/c2cnccn2)c1`, for which the IC50 amounted to 50 nM in experiment [1], 20 nM in experiment [2], 200 nM in experiment [3] and 70 nM in experiment [4]. In experiment [5], the Selectivity index stood at 3960.
`CCc1c(C)nc(O)c(N(C)C)c1Cc1cccc(F)c1`: the IC50 in experiment [1] was 60 nM; in experiment [2], 2 nM; in experiment [3], 1580 nM; in experiment [4], 160 nM. Moreover, the Selectivity index in experiment [5] is 39800.
In the same order, the values of `CCc1c(C)nc(O)c(N(C)C)c1Cc1cn(C)c2ccccc12` are 390 nM, 30 nM, 250 nM, 310 nM and 2510.
Consider `CCc1c(C)nc(O)c(N(C)C)c1C(=O)c1cccc(/C=C/c2cccnc2)c1`, for which the IC50 in experiment [1] came out at 20 nM; in experiment [2] it was 3 nM; in experiment [3], 150 nM; in experiment [4], 60 nM. In experiment [5], this molecule gave a Selectivity index of 3160.
In the same order, the values of `CCc1c(C)nc(O)c(N(C)C)c1C(=O)c1cccc(CO)c1` are 360 nM, 50 nM, 18600 nM, 3870 nM and 2940.
Turning to `CCc1c(C)nc(O)c(N(C)C)c1Cc1cccc(OC)c1`, the half-inhibitory concentration (IC50) stood at 100 nM in experiment [1], 4 nM in experiment [2], 310 nM in experiment [3] and 320 nM in experiment [4]. The molecule further displayed a Selectivity index in experiment [5] of 12600.
Take `CCc1c(C)nc(O)c(N(C)C)c1C(=O)c1cccc(C(C)=O)c1`: the IC50 in experiment [1] came to 120 nM; in experiment [2] it was 10 nM; in experiment [3], 10000 nM; in experiment [4], 1000 nM. The Selectivity index in experiment [5] stood at 3160.
